According to ChEMBL document CHEMBL5329183, “Naphthylthiazoles: a class of broad-spectrum antifungals” (RSC Med Chem, 2023):
≈ marks a conversion by molar mass, not a printed value.

Tests used:
Cryptococcus neoformans [1] = experiment: Antifungal activity against Cryptococcus neoformans NR 41299 assessed as inhibition of fungal growth incubated for 48 hrs by broth microdilution method; format: functional
How it was run: (§1)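 Clinical isolate; CLSI broth microdilution over a range of concentrations (media listed: RPMI 1640, MOPS, YPD). MIC read as lowest concentration inhibiting growth by 50% after 48 h incubation at 35 °C.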

Nakaseomyces glabratus [2] = experiment: Antifungal activity against Candida glabrata ATCC MYA2950 assessed as inhibition of fungal growth incubated for 24 hrs by broth microdilution method; format: functional
How it was run: (§2)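 Clinical isolate; CLSI broth microdilution over a range of concentrations (media listed: RPMI 1640, MOPS, YPD). MIC taken as lowest concentration giving 50% growth inhibition after 24 h at 35 °C.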

[3] = Half life in Sprague-Dawley rat at 25 mg/kg, po administered as single dose by LC/MS/MS analysis; format: ADME, organism-based; details: in vivo
How it was run: (§3)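 Male naïve Sprague–Dawley rats (n=3) received a single 25 mg kg−1 oral gavage dose in 5% ethanol/45% PEG 400/50% water. EDTA-K2 blood was sampled over 24 h post-dose. Plasma levels were measured by LC/MS/MS after acetonitrile protein precipitation, and parameters came from two-compartment analysis.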

Candida parapsilosis = experiment: Antifungal activity against Candida parapsilosis CAB 502638 assessed as inhibition of fungal growth incubated for 24 hrs by broth microdilution method; format: functional; details: Lodderomyces parapsilosis
How it was run: (§4)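 Broth microdilution per CLSI guidelines against clinical isolates, incubated at 35 °C for 24 h (Candida, Aspergillus) or 48 h (Cryptococcus). MIC was the lowest concentration giving 50% growth inhibition.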

[4] = Selectivity ratio of CC50 for cytotoxicity against African green monkey Vero cells to MIC for antifungal activity against Cryptococcus gattii NR 43209; format: toxicity, cell-based
[5] = Volume of distribution in Sprague-Dawley rat at 25 mg/kg, po administered as single dose by LC/MS/MS analysis; format: ADME, organism-based; details: in vivo
How it was run: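 Male naïve Sprague–Dawley rats (n = 3) received a single 25 mg kg−1 dose by oral gavage in 5% ethanol/45% PEG 400/50% water. EDTA-K2 blood was sampled over 24 h. Plasma levels were measured by LC/MS/MS after acetonitrile protein precipitation, and parameters came from two-compartment analysis.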

[6] = Selectivity ratio of CC50 for cytotoxicity against African green monkey Vero cells to MIC for antifungal activity against Cryptococcus neoformans NR 48773; format: toxicity, cell-based
[7] = Clearance in Sprague-Dawley rat at 25 mg/kg, po administered as single dose by LC/MS/MS analysis; format: ADME, organism-based; details: in vivo; how it was run: as §3
Cryptococcus neoformans [8] = experiment: Antifungal activity against Cryptococcus neoformans NR 48771 assessed as inhibition of fungal growth incubated for 48 hrs by broth microdilution method; format: functional; how it was run: as §1
[Candida] auris = Antifungal activity against Candida auris 383 assessed as inhibition of fungal growth incubated for 24 hrs by broth microdilution method; format: functional; details: Candidozyma auris; how it was run: as §2
Caco-2 = experiment: Cytotoxicity against human Caco-2 cells assessed as inhibition of cell viability at 128 ug/ml incubated for 2 hrs by MTS assay; format: toxicity, cell-based; details: caco-2, 2 h, dose 128 µg/ml
How it was run: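 Caco-2 cells were grown in DMEM with 10% FBS, 1× nonessential amino acids and penicillin–streptomycin, then treated with 32, 64 and 128 μg mL−1 for 2 h at 37 °C, 5% CO2, in triplicate. MTS was added for 3 h and OD490 read. Viability was expressed as % of DMSO control (mean ± SD).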

[9] = Plasma concentration in Sprague-Dawley rat at 25 mg/kg, po administered as single dose and measured for 18 hrs by LC/MS/MS analysis; format: ADME, organism-based; how it was run: as §3
[10] = Antifungal activity against Cryptococcus gattii NR 43213 assessed as inhibition of fungal growth incubated for 48 hrs by broth microdilution method; format: functional, Cryptococcus gattii VGI; how it was run: as §4
[11] = Selectivity ratio of CC50 for cytotoxicity against human Caco-2 cells to MIC for antifungal activity against Cryptococcus neoformans NR 48770; format: toxicity, cell-based
Nakaseomyces glabratus [12] = experiment: Antifungal activity against Candida glabrata ATCC 66032 assessed as inhibition of fungal growth incubated for 24 hrs by broth microdilution method; format: functional; how it was run: as §2
[13] = Selectivity ratio of CC50 for cytotoxicity against African green monkey Vero cells to MIC for antifungal activity against Cryptococcus neoformans NR 48771; format: toxicity, cell-based
Candida albicans = experiment: Antifungal activity against wild type Candida albicans SC5314 assessed as inhibition of fungal growth; format: functional
[14] = Antifungal activity against Cryptococcus gattii NR 43210 assessed as inhibition of fungal growth incubated for 48 hrs by broth microdilution method; format: functional, Cryptococcus gattii VGI; how it was run: as §4
[15] = Cmax in Sprague-Dawley rat at 25 mg/kg, po administered as single dose by LC/MS/MS analysis; format: ADME, organism-based; parameters: dose 25 mg/kg, route po; details: in vivo; how it was run: as §3
Clostridioides difficile = experiment: Antibacterial activity against Clostridium difficile ATCC BAA1870 assessed as inhibition of bacterial growth; format: functional
[16] = Selectivity ratio of CC50 for cytotoxicity against African green monkey Vero cells to MIC for antifungal activity against Cryptococcus gattii NR 43213; format: toxicity, cell-based
Cryptococcus neoformans [17] = experiment: Antifungal activity against Cryptococcus neoformans NR 41300 assessed as inhibition of fungal growth incubated for 48 hrs by broth microdilution method; format: functional; how it was run: as §1
Lactobacillus gasseri = experiment: Antibacterial activity against Lactobacillus gasseri HM400 assessed as inhibition of bacterial growth; format: toxicity, organism-based
[18] = Antifungal activity against Cryptococcus gattii NR 43209 assessed as inhibition of fungal growth incubated for 48 hrs by broth microdilution method; format: functional, Cryptococcus gattii VGI; how it was run: as §4
[19] = Selectivity ratio of CC50 for cytotoxicity against African green monkey Vero cells to MIC for antifungal activity against Cryptococcus neoformans NR 41298; format: toxicity, cell-based
Staphylococcus aureus = experiment: Antibacterial activity against Methicillin-resistant Staphylococcus aureus USA300 assessed as inhibition of bacterial growth; format: functional
[20] = Selectivity ratio of CC50 for cytotoxicity against African green monkey Vero cells to MIC for antifungal activity against Cryptococcus neoformans NR 41299; format: toxicity, cell-based
[21] = Selectivity ratio of CC50 for cytotoxicity against African green monkey Vero cells to MIC for antifungal activity against Cryptococcus neoformans NR 41300; format: toxicity, cell-based
J774 = experiment: Cytotoxicity against mouse J774 cells assessed as reduction in cell viability at 64 ug/ml measured after 24 hrs by MTS assay; format: toxicity, cell-based; details: j774, 24 h, dose 64 µg/ml
How it was run: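 J774 murine macrophages were grown in DMEM with 10% FBS and exposed to compounds for 24 h at 37 °C, 5% CO2. After 3 h with MTS, OD490 was read. Viability was expressed relative to DMSO-matched controls.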

Cryptococcus neoformans [22] = experiment: Anti-cryptococcal activity against Cryptococcus neoformans NR 41300 infected in mouse J774 cells assessed as log reduction of intracellular fungal colony forming unit at 4 ug/ml measured after 24 hrs; format: functional; details: dose 4 µg/ml
How it was run: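 C. neoformans NR-41300 was grown 48 h in YPD, washed, and used to infect J774 macrophages at MOI ~100:1 for 1 h, followed by PBS washes. Compounds at 4 μg mL−1 (triplicate) were applied for 22 h at 37 °C, 5% CO2. Extracellular yeast were killed with amphotericin B 1 μg mL−1 for 1 h. Cells were lysed in 0.1% Triton X-100 and plated on YPD agar for 48 h at 37 °C; readout log10 CFU mL−1.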

[23] = Plasma concentration in Sprague-Dawley rat at 25 mg/kg, po administered as single dose and measured within few minutes by LC/MS/MS analysis; format: ADME, organism-based; details: in vivo; how it was run: as §3

Row | SMILES | MIC (Cryptococcus neoformans [1]) [µg/mL] | MIC (Nakaseomyces glabratus [2]) [µg/mL] | MIC (Candida parapsilosis) [µg/mL] | selectivity ratio [4] | selectivity ratio [6] | MIC (Cryptococcus neoformans [8]) [µg/mL] | MIC ([Candida] auris) [µg/mL] | Activity (Caco-2) | MIC [10] [µg/mL] | selectivity ratio [11] | MIC (Nakaseomyces glabratus [12]) [µg/mL] | selectivity ratio [13] | MIC (Candida albicans) [µg/mL] | MIC [14] [µg/mL] | MIC (Clostridioides difficile) [µg/mL] | selectivity ratio [16] | MIC (Cryptococcus neoformans [17]) [µg/mL] | MIC (Lactobacillus gasseri) [µg/mL] | MIC [18] [µg/mL] | selectivity ratio [19] | other results
1 | Cc1nc(-c2ccc3ccccc3c2)sc1-c1nnc(N[C@@H]2CCCC[C@H]2N)o1 (relative stereo) | 1 (≈ 2.47 µM) | 1 (≈ 2.47 µM) | 1 (≈ 2.47 µM) | 64 | 64 | 1 (≈ 2.47 µM) | 1 (≈ 2.47 µM) | Non-Toxic | 2 (≈ 4.93 µM) | 64 | 1 (≈ 2.47 µM) | 64 | 1 (≈ 2.47 µM) | 1 (≈ 2.47 µM) | 32 (≈ 78.9 µM) | 64 | 1 (≈ 2.47 µM) | > 128 | 1 (≈ 2.47 µM) | 64 | half-life [3]: 3.6 h; Vd [5]: 1.64 L; CL/F [7]: 5.33 mL/min; concentration at 18 h [9]: 1000 ng/mL; Cmax [15]: 9400 ng/mL; MIC (Staphylococcus aureus): 64 µg/mL (≈ 158 µM); selectivity ratio [20]: 64; selectivity ratio [21]: 64; Activity (J774): Non-Toxic; Activity (Cryptococcus neoformans [22]): 0.66 log10CFU/ml; Cp [23]: 1000 ng/mL
2 | Cc1nc(-c2ccc3ccccc3c2)sc1-c1nnc(N[C@@H]2CCCC[C@@H]2N)o1 (relative stereo) | 2 (≈ 4.93 µM) | 0.5 (≈ 1.23 µM) | 1 (≈ 2.47 µM) | 64 | 64 | 2 (≈ 4.93 µM) | 1 (≈ 2.47 µM) | Non-Toxic | 2 (≈ 4.93 µM) | 64 | 1 (≈ 2.47 µM) | 64 | 1 (≈ 2.47 µM) | 1 (≈ 2.47 µM) | 64 (≈ 158 µM) | 64 | 1 (≈ 2.47 µM) | > 128 | 1 (≈ 2.47 µM) | 64 | MIC (Staphylococcus aureus): > 64 µg/mL; selectivity ratio [20]: 64; selectivity ratio [21]: 64; Activity (J774): Non-Toxic; Activity (Cryptococcus neoformans [22]): 1.04 log10CFU/ml
